# Source: PubChem
# mIAP inh: blocks mouse intestinal alkaline phosphatase; purified mouse IAP, CDP-Star luminescence, 30 min; inhibition, % at 10 µM; 330,000 tested, 0.2% active; AID 2806;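 active means inhibition of at least 40% at 10 µM in the primary screen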
# bIAP activator: intestinal alkaline phosphatase (bovine) activation | purified bovine IAP, CDP-star luminescence, 30 min; active compounds read high; fold of DMSO-control signal, blank-subtracted | activation factor at 20 µM | 200,000 tested, 0.17% active;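 active means activation factor of 2 or more at 20 µM, a signal rise over negative controls twice the positive control's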
# hIAP block: blocks human intestinal alkaline phosphatase; P09923; 330,000 tested, 0.12% active; purified IAP, CDP-Star luminescence, 30 min; inhibition, % at 10 µM;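 active means inhibition reaching a set limit with compound at 10 µM in the primary screen, cut at about 35% in these data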
# Target sequence (P09923 whole entry, looked up): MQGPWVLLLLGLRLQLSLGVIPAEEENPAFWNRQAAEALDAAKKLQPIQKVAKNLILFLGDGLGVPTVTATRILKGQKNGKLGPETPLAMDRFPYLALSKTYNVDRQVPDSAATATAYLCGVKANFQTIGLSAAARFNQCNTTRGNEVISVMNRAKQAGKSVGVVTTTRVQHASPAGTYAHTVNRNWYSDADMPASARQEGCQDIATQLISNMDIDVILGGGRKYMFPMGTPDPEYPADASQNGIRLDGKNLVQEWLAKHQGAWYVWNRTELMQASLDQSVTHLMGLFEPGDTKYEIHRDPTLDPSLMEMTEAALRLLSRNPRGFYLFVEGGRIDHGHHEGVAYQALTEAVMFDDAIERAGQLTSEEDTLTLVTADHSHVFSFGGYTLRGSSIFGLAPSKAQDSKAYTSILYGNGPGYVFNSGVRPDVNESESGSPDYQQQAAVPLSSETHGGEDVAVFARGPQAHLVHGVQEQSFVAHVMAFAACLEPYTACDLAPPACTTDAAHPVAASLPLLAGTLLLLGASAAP
# mIAP act: increases mouse intestinal alkaline phosphatase activity. muIAP, CDP-Star luminescence, 30 min; active compounds read high; 1 = vehicle-only enzyme signal, 0 = enzyme-free wells. activation factor at 10 µM. 330,000 tested, 0.24% active. AID 2805;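 active means activation factor of at least 2 at 20 µM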
#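 also added = chemiluminescent substrate CDP-Star | test system = mouse IAP enzyme | signal = chemiluminescence readout | compound = DMSO-dissolved test compounds | incubation = 30 min at room temperature | benchmarks = DMSO wells, no-enzyme wells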
# bIAP inhibitor: intestinal alkaline phosphatase (bovine) inhibition. purified bovine IAP, CDP-star luminescence, 30 min. inhibition, % at 20 µM. 190,000 tested, under 10 active. AID 1019;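 active means over 50% inhibition of intestinal alkaline phosphatase at 20 µM in the single-dose screen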
#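 Assay system – bovine IAP enzyme · Quantity – bovine IAP at 1/65,000,000 final dilution · Detection – CDP-star luminescence signal · Times – 30 min reaction at room temperature · Also added – CDP-star substrate at 30 µM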
# hIAP act: increases human intestinal alkaline phosphatase activity. P09923. purified human IAP, CDP-Star luminescence, 30 min; active compounds read high; 1 = vehicle-only enzyme, 0 = enzyme-free background. activation factor at 10 µM. 330,000 tested, 0.16% active. AID 2524;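 active means activation factor of the enzyme at least 2-fold when tested at 20 µM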
# Numbers stand for hits; i = inactive; nt = no result shown. Sampled rows, rich in hits. Any-hit rate of the full collection: about 0.72%.
SMILES,mIAP inh,bIAP activator,hIAP block,mIAP act,bIAP inhibitor,hIAP act
Cc1ccccc1-n1nc2c(c1NC(=O)c1ccc(S(=O)(=O)N(C)C)cc1)CSC2,45.5,i,i,i,i,i
C/C(=N\NC(=O)C1CCCC1)c1ccc(C(C)C)cc1,i,nt,i,i,nt,i
O=C(COC(=O)c1ccc(S(=O)(=O)NCc2ccco2)cc1)Nc1ccccc1,i,nt,i,i,nt,i
CC(=O)N(c1cccc(Br)c1)c1nc(C)cc(C)c1C#N,i,nt,i,i,nt,i
O=C(COc1ccc(Cl)cc1)NCCCNC(=O)c1ccncc1,i,nt,i,i,nt,i
CCOC(=O)N1CCN(C(=O)CCCCn2c(=S)[nH]c3ccsc3c2=O)CC1,i,i,i,i,i,i
CC(C)COc1ccc(CNC(=S)Nc2ccccc2)cc1Cl,i,nt,i,2.5,nt,i
O=C(COC(=O)c1ccc(S(=O)(=O)NCc2ccco2)cc1)Nc1ccccc1OC(F)F,i,2.4,i,i,i,i
Cc1cc2cccc(C)c2nc1SCC(=O)NNC(=O)c1ccco1,i,i,i,i,i,i
O=C(Nc1cccc(Cl)c1)NC1CCN(C2CCCCC2)C1 (stereo unspecified),i,nt,i,2.32,nt,i
CN(c1ccccc1)S(=O)(=O)c1cccc(NC(=O)c2ccc(Cl)c([N+](=O)[O-])c2)c1,i,nt,i,i,nt,i
O=C(Nc1nc(-c2ccco2)c(-c2ccco2)s1)c1cnccn1,44,nt,i,i,nt,i
C/C(=N\NC(=O)c1cccc(O)c1)c1ccc(NC(=O)Cc2ccccc2)cc1,i,nt,i,i,nt,i
O=C(N/N=C/c1ccc(O)cc1)c1cc(-c2ccc3c(c2)OCO3)n[nH]1,i,i,36,i,i,i
CCOCCOC(=O)c1cccc2c1-c1ccccc1C2=O,i,nt,i,i,nt,i
CC1CCCN(C(C(=O)Nc2ccc3c(c2)OCCO3)c2ccccc2)C1 (stereo unspecified),i,i,i,i,i,i
CC1(C)OC(c2ccccc2)=C/C(=C/C=C2C(=O)c3ccccc3C2=O)O1,i,i,49,i,i,i
CN(C)c1ccc(N=Nc2nc3ccccc3n2C)cc1,42.2,nt,i,i,nt,i
N#Cc1cc([N+](=O)[O-])ccc1NC(=O)COC(=O)CC1CCCC1,i,nt,i,i,nt,i
CC1CCCN(C(C(=O)Nc2ccc3c(c2)OCO3)c2ccccc2)C1 (stereo unspecified),i,2.1,i,i,i,i
COc1cc(NC(=O)c2ccc3c(c2)OCO3)c2ncccc2c1,i,11,i,i,i,i
C[C@H](CO)N1C[C@H](C)[C@@H](CN(C)S(=O)(=O)c2ccc(F)cc2)Oc2ccc(NC(=O)Nc3ccccc3)cc2C1=O,i,nt,i,2.44,nt,i
COc1cc(NC(=O)CSCc2cnn(-c3ccccc3)c2-n2cccc2)cc(OC)c1,i,4.1,i,i,i,i
COc1ccc(NC(=O)Nc2cccc3c2O[C@H](CN(C)S(=O)(=O)c2ccc(OC)cc2)[C@@H](C)CN([C@H](C)CO)C3=O)cc1,i,nt,i,i,nt,i
N#C/C(=C/c1ccc(N2CCCCC2)o1)C(=O)Nc1ccc(Cl)cc1,i,i,38,i,i,i
SMILES,mIAP inh,bIAP activator,hIAP block,mIAP act,bIAP inhibitor,hIAP act
Cc1ccc(Nc2nc(/N=C/NO)n[nH]2)cc1C,i,i,i,i,i,2.5
CC[C@]12c3[nH]c4ccc(Cl)cc4c3CCN1C(=O)[C@@H](CC(=O)NCCCn1ccnc1)C[C@@H]2C(=O)N1CCN(C(=O)c2ccco2)CC1,i,nt,nt,i,nt,nt
CCN(CC)S(=O)(=O)c1cccc(C(=O)NC2CCCCC2)c1,i,i,i,i,i,i
CC(=O)Oc1ccc(C(=O)Nc2ccccc2C(=O)Nc2ccc(C(=O)O)cc2)cc1,i,nt,i,i,nt,i
C#CCOCCOCCOCCNc1nc(N2CCN(C(=O)[C@H](Cc3cc4ccccc4[nH]3)n3cc([C@@H](N)CC(C)C)nn3)CC2)nc(N2CCN(C(=O)[C@H](Cc3cc4ccccc4[nH]3)n3cc([C@@H](N)CC(C)C)nn3)CC2)n1,i,3.2,i,2.09,i,i
Cc1ccc(C)c(N2CCN(C(=O)CCCn3ncn4c(cc5occc54)c3=O)CC2)c1,i,nt,i,i,nt,i
COc1ccc(N(C(=O)c2ccn[nH]2)C(C(=O)NC(C)(C)C)c2ccc(F)cc2)cc1 (stereo unspecified),i,3,i,i,i,i
COCCN(C(=O)Cc1cccs1)C(C(=O)NCc1ccc(OC)cc1)c1ccc(C(C)C)cc1 (stereo unspecified),i,2.1,i,i,i,i
FC(F)Sc1ccc(NC(=S)NC2CCCCC2)cc1,i,i,i,2.2,i,i
CC(NC(=S)NCCc1ccccc1)C(c1cccs1)N1CCN(Cc2ccccc2)CC1 (stereo unspecified),i,i,i,5.3,nt,i
CC(=O)n1cc(N(C(=O)CCl)c2ccc([N+](=O)[O-])cc2)c2ccccc21,i,nt,i,i,nt,i
O=C(c1cnn2c(C(F)(F)F)cc(-c3ccc(Br)cc3)nc12)N1CCOCC1,nt,i,nt,nt,i,nt
COc1ccc(NC(=O)C2CCN(S(=O)(=O)c3cccc4nonc34)CC2)c(OC)c1,i,nt,i,i,nt,i
CN(Cc1ccccc1)C(=O)c1[nH]cnc1C(=O)NCc1ccccc1,i,nt,i,i,nt,i
CS(=O)(=O)NCc1ccccc1Br,i,nt,i,i,nt,i
CCOc1ccc2nc(NCCCNC(=O)c3cc(OC)c(OC)c(OC)c3)c(C#N)cc2c1,i,nt,i,2.01,nt,i
C[C@@H]1CN([C@H](C)CO)C(=O)c2cc(NC(=O)C3CCCCC3)ccc2O[C@@H]1CN(C)Cc1ccc(C(F)(F)F)cc1,i,nt,i,i,nt,i
CCCCCCCCNc1ncnc2ccccc12,i,9,i,i,i,i
CC(=O)c1ccc(-c2ccc(/C=C(/Sc3n[nH]c(C)n3)C(=O)O)o2)cc1,i,nt,i,i,nt,i
Cc1ccc(NC(=S)NC2CCCCC2)cc1S(=O)(=O)N(C)C,i,i,i,2.36,i,i
CCOC(=O)C(CC)Sc1nc2c(c(=O)[nH]c(=O)n2C)n1CCc1ccccc1 (stereo unspecified),i,2.8,i,i,i,i
CCCCCCCCCC(=O)N1c2ccccc2NC(=O)C1CC(=O)Nc1ccc(C(=O)O)cc1 (stereo unspecified),i,nt,i,i,nt,i
O=C(NC1CCCC1)C1CCN(C(=O)c2ccc(Cl)cc2Cl)CC1,i,nt,i,i,nt,i
Cc1cc(C)cc(NC(=S)NCc2ccc3[nH]c4c(c3c2)CCCC4)c1,i,i,i,2.8,i,i
CSCCC1NC(=O)N(CC(=O)Nc2ccc3c(c2)OCCO3)C1=O (stereo unspecified),i,nt,i,i,nt,i
COc1ccc(CNC(=S)Nc2ccc(F)c(Cl)c2)cc1,i,i,i,2.62,i,i
CC(NC(=O)NC1CCCCC1)C(c1cccs1)N1CCN(Cc2ccccc2)CC1 (stereo unspecified),i,3.4,i,i,i,i
O=C(CCn1cccn1)Nc1ccc2c(c1)OCO2,i,nt,i,i,nt,i
CCN(C(=O)COC(=O)c1ccc(S(=O)(=O)N2CCCc3ccccc32)cc1)C1CCS(=O)(=O)C1 (stereo unspecified),i,i,i,i,i,i
